# The list is not random: actives were taken first. Their share in the collection is about 5%.
# CSC inhib = cancer stem cell viability inhibitors, primary screen, luminescence. cancer stem cell-like cells viability. inhibition, % at 7.5 µM. 300,000 tested, 1.1% active. AID 2717, 2010; in the data active = inhibition above about 75%; inconclusive = no clear call, values can overlap the other calls; tested in HMLE shEcad cells
# Mdm2 MdmX PPI = inhibitors of human Mdm2-MdmX association, primary screen, cell-based, luminescence, split luciferase, SaOS-2, uHTS; Protein Mdm4 (Homo sapiens) + E3 ubiquitin-protein ligase Mdm2 (Homo sapiens), …; SaOS-2 split-luciferase Mdm2/MdmX complementation; inhibition, % at 8 µM; 330,000 tested, 3% active;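 active = inhibition of at least 50% at 8 µM in the primary screen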
# Target sequence (O15151 whole entry, looked up): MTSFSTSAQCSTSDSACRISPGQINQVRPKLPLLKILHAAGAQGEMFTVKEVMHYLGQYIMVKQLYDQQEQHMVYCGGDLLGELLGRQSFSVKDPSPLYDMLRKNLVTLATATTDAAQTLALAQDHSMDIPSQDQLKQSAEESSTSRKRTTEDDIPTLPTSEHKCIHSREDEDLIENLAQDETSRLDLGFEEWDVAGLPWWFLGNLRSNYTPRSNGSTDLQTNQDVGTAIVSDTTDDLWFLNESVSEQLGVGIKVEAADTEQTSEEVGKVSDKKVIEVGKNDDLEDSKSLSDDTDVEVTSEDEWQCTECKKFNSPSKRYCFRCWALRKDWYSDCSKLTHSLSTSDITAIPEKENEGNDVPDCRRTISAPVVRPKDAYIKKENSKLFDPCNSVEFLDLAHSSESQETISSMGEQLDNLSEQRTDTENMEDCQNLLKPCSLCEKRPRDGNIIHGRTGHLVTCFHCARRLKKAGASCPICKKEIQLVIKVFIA
# Target sequence (Q00987 whole entry, looked up): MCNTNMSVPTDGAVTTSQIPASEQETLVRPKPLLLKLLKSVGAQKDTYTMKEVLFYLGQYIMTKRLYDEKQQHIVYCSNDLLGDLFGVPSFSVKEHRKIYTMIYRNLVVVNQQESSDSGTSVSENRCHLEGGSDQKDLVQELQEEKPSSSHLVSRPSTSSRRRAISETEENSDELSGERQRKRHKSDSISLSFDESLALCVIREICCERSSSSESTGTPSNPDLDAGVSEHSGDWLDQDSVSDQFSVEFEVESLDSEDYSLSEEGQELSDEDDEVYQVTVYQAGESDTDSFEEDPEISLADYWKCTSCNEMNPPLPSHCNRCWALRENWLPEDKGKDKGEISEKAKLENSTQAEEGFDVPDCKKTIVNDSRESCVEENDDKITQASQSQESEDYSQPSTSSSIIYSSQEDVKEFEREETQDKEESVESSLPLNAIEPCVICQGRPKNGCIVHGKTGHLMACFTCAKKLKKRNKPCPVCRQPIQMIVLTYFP
# T cruzi inh = inhibitors of intracellular T. cruzi growth, primary screen, luminescence, NIH3T3 host cells; inhibition, % (concentration not given with the values); T. cruzi beta-gal in NIH3T3, 90 h; 300,000 tested, 1.4% active;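 active = mean inhibition across valid replicates above about 55%, limit read from the data; inconclusive = mean below that limit but half or more replicates reach it; inactive = mean below it, under half of replicates reach it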;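 note: signal also drops with host cell toxicity which is not excluded here; 0% = plate median of DMSO wells and 100% = zero luminescence signal; higher percent means less beta-gal luminescence so fewer parasites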
#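 Incubation – ≥90 h infection period, 3 h prior cell attachment · System – NIH/3T3 fibroblasts plus reporter T. cruzi · Doses – compound pinned at 50 nL/well, DMSO · Read-out basis – percent inhibition of parasite-derived β-gal signal · Signal – luminescent β-galactosidase signal after 60 min lysis · Also added – 5000 T. cruzi trypomastigotes/well · Medium – Low-serum DMEM with 2% FBS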
# CHOP UPR activ = activators of apoptotic CHOP UPR arm, primary screen, cell-based, CHO-CHOP luciferase reporter, luminescence, uHTS | UPR activation; percent of tunicamycin response over DMSO baseline | 330,000 tested, 0.34% active | AID 449763, 2010 | activation, % at 10 µM;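 active = at 10 µM dose, activation of 40% or more, normalized to positive control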;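 note: 100% = tunicamycin at 10 µg/mL and 0% = DMSO alone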
#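 assay system = CHO CHOP reporter cells | amount = 500 CHO-CHOP cells per well | buffer or medium = F12 with 10% FBS | incubation = 16-18 h cell attachment, then 6 h compound exposure, 37 °C | detection = luminescence read with Steady-Glo | read-out = percent activation relative to tunicamycin control | controls = tunicamycin high control, DMSO low control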
# UPR XBP1 act = activators of adaptive XBP1 UPR arm, primary screen, cell-based, CHO-XBP1 luciferase reporter, luminescence, uHTS | IRE1-XBP1 UPR activation; percent of tunicamycin response, DMSO as zero | activation, % at 20 µM | 330,000 tested, 0.33% active;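 active = versus positive control, 20 µM dose yields 30% or more activation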;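 note: 100% = tunicamycin at 10 µg/mL and 0% = DMSO only wells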
#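 Assay system: IRE1-XBP1 luciferase reporter CHO line. Input: 1000 cells/well. Buffer or medium: F12 with 10% serum. Doses: 20 µM, 1% DMSO. Times: overnight seeding at 37 °C, 6 h compound treatment at 37 °C. Technique: Steady-Glo luciferase glow luminescence, 10 min after reagent addition.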
# Beta apoptosis = inhibitors of cytokine-induced beta cell apoptosis, primary screen, luminescence; INS-1E cytokine-induced death, ATP luminescence, 48 h; percent of positive-control rescue, neutral wells zero; 300,000 tested, 0.8% active; protection from apoptosis, % (no concentration beside the values); AID 435005, 2010;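 active = Every replicate reaches about 75%, or at least half do and their mean reaches it too, limit read from the data; inconclusive = At least half of replicates reach the limit but their mean does not; inactive = Under half of replicates reach the limit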;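 note: 0% = cytokine-treated negative control wells and 100% = positive control rescue; higher means more ATP so stronger rescue from cytokine killing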
# Mdm2 MdmX conf = Mdm2-MdmX complex disruptors, retested hits, confirmation, luminescence, single concentration. shares compounds with Mdm2 MdmX PPI. Mdm2-MdmX binding, luminescent assay. inhibition, % at 8 µM. 10,000 tested, 55% active. AID 489028, 2010; in the data active = inhibition above about 40%
# FLuc counter = full-length luciferase signal inhibition, confirmation, counter-screen for Mdm2/MdmX interaction inhibitor project, cell-based, single concentration, SaOS-2; inhibition, % at 8 µM; SaOS-2 full-length luciferase counterscreen, luminescence; shares compounds with Mdm2 MdmX PPI; 6,200 tested, 77% active;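 active = mean inhibition at 8 µM reaching about 37%, which flags the compound as non-specific, limit read from the data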;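 note: p53-null SaOS-2 cells with luciferase driven by a doxycycline-inducible promoter; compound on cells about two nights before reading with doxycycline added after day one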
# Numbers without * were called inactive; ? = inconclusive; · = not tested or not shown.
SMILES,CSC inhib,Mdm2 MdmX PPI,T cruzi inh,CHOP UPR activ,UPR XBP1 act,Beta apoptosis,Mdm2 MdmX conf,FLuc counter
COc1ccc(NC(=O)NCCCCc2ccccc2)cc1,24.8,3.0,·,0.1,-1.5,-1.3,·,·
CC1CCN(C(=O)CCc2ccc(Oc3cc([N+](=O)[O-])cc([N+](=O)[O-])c3)cc2)CC1,49.8,-11.5,46.1,-0.8,-1.1,1.6,·,·
COc1cc(-c2ccc3oc(-c4ccsc4)c(C#CC4(O)CCCCC4)c3c2)cc(OC)c1OC,73.4,51.5*,40.9,1.9,6.8,15.5,9.3,·
Cc1c(Cl)cccc1Nc1nc(N)nc(CSC(=S)N2CCOCC2)n1,5.2,-4.3,-20.7,2.5,1.5,-1.9,·,·
COc1ccc(/C=C2\SC(=S)N(CCC(=O)Nc3ccc(C(=O)O)cc3)C2=O)cc1OC,7.1,15.9,-1.9,-0.5,-0.2,-5.9,·,·
COc1ccc(N=Cc2c(O)n(-c3ccc(OC)cc3)c(=O)c3ccccc23)cc1,5.3,49.5,4.9,1.9,19.6,11.2,·,·
Cc1cc(C)c2nc(SCC#N)cc(C)c2c1,·,10.7,-2.1,2.0,-3.6,·,·,·
O=C(CC(Nc1ccc(Cl)cc1Cl)C(=O)O)c1ccccc1 (stereo not drawn),-10.6,71.4*,-0.6,-4.2,-3.9,-1.3,79.5*,63.4*
Cc1noc(C)c1CC(=O)Nc1ccc2c(c1)OCO2,·,8.6,·,-2.1,-1.0,·,·,·
CCN(CC)CCNC(=O)C1CCN(S(=O)(=O)c2c(C)noc2/C=C/c2ccccc2F)CC1,-5.9,56.4*,0.0,1.0,-0.1,5.2,23.8,·
CCCCCCCCNC(=O)c1cccnc1SCC(=O)Nc1ccccc1OC,1.4,14.6,9.2,3.7,-0.1,-1.3,·,·
CC1(C)CC[C@]2(CO)CC[C@]3(C)C(=CCC4[C@@]5(C)CC[C@H](O)[C@@](C)(CO)C5CC[C@]43C)[C@@H]2C1 (stereo partly drawn),?,26.5,·,-1.1,0.3,5.3,·,·
COc1ccccc1CNC(=O)OCc1nccnc1C(=O)Nc1ccc(Br)cn1,-1.3,54.6*,2.1,1.9,3.2,-8.8,-6.8,·
COc1ccc(NC(=O)c2nc(C)c(C3(C)CC(c4ccccc4)=NO3)s2)cc1 (stereo not drawn),64.0,59.3*,13.7,0.4,9.3,45.0,57.6*,71.7*
CN1CCN(c2ccc(C(=O)c3cn(-c4ccc(F)c(Cl)c4)nn3)cc2)CC1,70.3,80.8*,29.5,4.8,4.4,-1.4,42.3*,91.0*
CCOc1ccc(NC(=O)CC2SC(=O)N(c3ccccc3)C2=O)cc1 (stereo not drawn),-7.8,9.3,-6.1,-0.1,-3.1,-11.9,·,·
O=C(NCCN1C(=O)S/C(=C\c2ccc(OC(F)F)cc2)C1=O)c1cnccn1,·,41.2,-3.7,-0.6,0.7,8.9,·,·
Cc1snc(S(=O)(=O)/C(C#N)=N\Nc2ccccc2)c1C#N,-11.9,8.6,2.4,0.7,-0.7,-6.9,·,·
COC(=O)c1ccc(N(CC(=O)NC2CCCC2)C(=O)c2ccc(C)s2)cc1,-1.7,-13.0,-3.8,0.9,-2.4,1.6,·,·
CCn1nc(C(=O)NCCc2ccc3c(c2)OCCO3)c2ccccc2c1=O,-0.9,32.8,·,-0.7,-2.0,-9.8,·,·
CC(C)(C)c1ccc(CS(=O)(=O)CC2(O)CCN(C(=O)c3cccc(C(F)(F)F)c3)CC2)cc1,-6.8,61.4*,-10.7,-3.2,0.3,·,1.4,·
CCc1ccn2cc(-c3ccc4c(c3)OCO4)nc2c1,77.8*,61.8*,4.3,-9.6,-10.3,20.8,53.0*,92.0*
COC(=O)c1ccc(Sc2nnnn2-c2ccccc2)c([N+](=O)[O-])c1,4.0,68.0*,1.4,3.7,-2.0,-26.6,49.3*,23.0
COCCn1c(-c2ccccc2Cl)nc2c(c(=O)c3ccccc3n2C)c1=O,1.9,7.5,4.5,-1.6,0.4,0.7,·,·
COc1ccc(NS(=O)(=O)c2cccs2)cn1,-6.5,79.4*,-9.5,0.7,-0.3,-6.3,11.5,·
SMILES,CSC inhib,Mdm2 MdmX PPI,T cruzi inh,CHOP UPR activ,UPR XBP1 act,Beta apoptosis,Mdm2 MdmX conf,FLuc counter
COc1cccc(-c2ccc3ncnc(NCc4cccs4)c3c2)c1,44.6,64.2*,·,-0.5,-0.9,9.3,50.8*,39.4*
O=c1c2ccccc2nc(COc2ccccc2)n1/N=C/c1ccc(O)cc1O,67.1,66.5*,56.6*,1.5,-2.6,87.3*,57.6*,31.0
CC(C)(C)NC(=O)CN1CCCN(C(=O)c2cccc(S(=O)(=O)N3CCc4ccccc43)c2)CC1,0.1,2.0,·,-1.0,-4.7,2.3,·,·
CCOC(=O)CS(=O)(=O)c1nc(-c2ccc(F)cc2)cc(C(F)(F)F)n1,99.1*,100.3*,-76.9,-6.6,-11.3,·,98.1*,51.5*
O=C(CSc1nnc(-c2ccccc2)n1Cc1ccccc1)N1CCOCC1,-5.2,-1.6,-1.2,-0.3,-1.8,·,·,·
CCc1ccc(NC(=O)c2ccc3c(c2)C(=O)N(CCOC)C3Nc2ccc(CC)cc2)cc1 (stereo not drawn),12.1,81.3*,-16.9,27.8,29.8,15.2,40.0*,99.5*
CCc1cccc2c(C(=S)N3CCOCC3)c[nH]c12,·,5.4,-2.9,-0.8,1.1,-4.2,·,·
CC(=O)Nc1ncnc2c1c(-c1ccc(Cl)cc1)nn2C(C)(C)C,19.1,73.2*,60.6*,-0.6,13.3,-1.3,37.4,55.2*
COCC(C)NC(=O)CCS(=O)(=O)c1nc(-c2ccc(OC)cc2)cc(C(F)(F)F)n1 (stereo not drawn),-22.5,43.4,-23.0,0.8,-8.6,-26.8,·,·
COc1cccc(/C=N/NC(=O)c2ccc(-c3ccccc3)cc2)c1O,?,76.3*,-7.5,-3.2,2.8,106.9*,77.0*,23.0
Cc1nc(SCc2nc3ccc(Br)cc3[nH]2)c2oc3ccccc3c2n1,·,40.6,·,-0.2,3.2,7.2,·,·
CCOC(=O)c1c(NC(=S)NC(=O)c2ccc(Cn3cc(Cl)cn3)o2)sc2c1CCCCC2,8.5,36.1,8.9,0.9,15.3,-0.8,·,·

# Source: PubChem BioAssay (several laboratories)
